Assay results of several laboratories.
Each line is one published result; the experiments were not run side by side.
Target: Carbonic anhydrase 12 (CA12, Homo sapiens, UniProt O43570)
Observed: enzyme activity
Mode: inhibitor

CC1CCCCC1OC(=O)c1ccc(=O)oc1 (stereo not shown)
Ki (stopped-flow): 82.8 µM

CS(=O)(=O)Nc1ccc(Nc2nc(-c3cc4cc(Br)ccc4oc3=O)cs2)cc1Oc1ccccc1
IC50 (absorbance): 0.61 µM

NS(=O)(=O)c1ccc(-c2ccc(Nc3ccncc3)cc2)cc1
IC50 (absorbance): 0.88 µM

COc1ccc(-n2cc(COC(=O)c3ccc(=O)oc3)nn2)cc1
Ki (stopped-flow): 54.8 µM

N#CSCCCCOc1ccc2c(-c3ccccc3)cc(=O)oc2c1
Ki (stopped-flow): 0.234 µM

NS(=O)(=O)c1ccc(-c2ccc(Nc3ccc(F)c(Cl)c3)cc2)cc1
IC50 (absorbance): 2.78 µM

CS(=O)(=O)Nc1ccc(Nc2nc(-c3cc4ccccc4oc3=O)cs2)cc1Oc1ccccc1
IC50 (absorbance): 0.79 µM

Cc1cc(=O)oc2cc(OCCCCSC#N)ccc12
Ki (stopped-flow): 0.0542 µM

COc1ccc2oc(=O)c(-c3csc(Nc4ccc(C(=O)O)cc4)n3)cc2c1
IC50 (absorbance): 1.88 µM

Cc1ccc(OC(=O)c2ccc(=O)oc2)cc1
Ki (stopped-flow): 1.83 µM
